CHOP inhibitor = inhibitors of CHOP induction in ER stress response; CHO-K1 CHOP-promoter luciferase, tunicamycin-induced, 15-18 h; inhibition, % at 10 µM; hit rate 3.8% among 220,000;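 active means compounds that reduced the stress-induced luciferase reporter signal by more than about 70% of percent inhibition, limit read from the data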;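 further: 0% = tunicamycin plus vehicle and 100% = wells without tunicamycin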
UPR XBP1 act = activators of adaptive arm of unfolded protein response (XBP1) | hit rate 0.33% among 330,000 | AID 463104 | CHO-XBP1 luciferase reporter, IRE1-XBP1 UPR activation, luminescence; percent of tunicamycin response, DMSO as zero | activation, % at 20 µM;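 active means versus positive control, 20 µM dose yields 30% or more activation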;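 further: 100% = tunicamycin at 10 µg/mL and 0% = DMSO only wells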
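Test system: CHO-XBP1 luciferase reporter cells | Buffer or medium: Serum-containing F12 medium, 10% FBS | Schedule: 6 h compound exposure at 37 °C, 5% CO2 | Detection: Steady-Glo luciferase glow luminescence, 10 min after reagent addition | Read-out basis: Activation, % of tunicamycin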
Jurkat NFkB inh = inhibitors of the PMA/ionomycin-induced NF-kB reporter in Jurkat cells; PMA/ionomycin-induced NF-kB luciferase reporter, luminescence; inhibition, % at 4 µM; hit rate 0.53% among 330,000; AID 435003; in the data active means inhibition above about 50%
Gli-Sufu block = blocks Gli-Sufu signaling in a luciferase reporter. Sufu-KO-LIGHT fibroblasts, Gli luciferase reporter luminescence. inhibition, % at 5 µM. hit rate 0.74% among 340,000. AID 588413;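 active means inhibition above about 55%, limit read from the data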;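 further: 0% = DMSO-treated cells and 100% = wells with medium but no cells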
CHOP UPR activ = apoptotic UPR (CHOP) activation; CHO-CHOP luciferase reporter, luminescence; percent of tunicamycin response over DMSO baseline; activation, % at 10 µM; hit rate 0.34% among 330,000;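 active means at 10 µM dose, activation of 40% or more, normalized to positive control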;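 further: 100% = tunicamycin at 10 µg/mL and 0% = DMSO alone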
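Assay system: CHO cells with stable CHOP pathway luciferase reporter; Buffer or medium: F12 plus 10% serum; Times: 16-18 h cell attachment, then 6 h compound exposure, 37 °C; Signal: luciferase luminescence; Read-out basis: percent activation relative to tunicamycin control; Control set: tunicamycin high control, DMSO low control.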
697 NFkB inh = lowers PMA/ionomycin-induced NF-kB signal in 697 B cells | 697 B-cell NF-kB luciferase reporter, 16 h | inhibition, % at 4 µM | hit rate 0.33% among 330,000 | AID 435022; in the data active means inhibition above about 35%
Jurkat NFkB conf = lowers PMA/ionomycin-induced NF-kB signal in Jurkat cells; shares compounds with Jurkat NFkB inh; Jurkat NF-kB luciferase, 16 h; inhibition, % at 4 µM; hit rate 27% among 2,700; AID 435020;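 active means inhibition reaching about 45% at 4 µM in either replicate, limit read from the data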;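 further: plate controls were PMA/ionomycin stimulated DMSO wells for no effect and unstimulated DMSO wells for full effect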
Starred values were filed as active, the others as inactive. Only some compounds are listed: those with a hit (about 3.9% of all), similar ones and a draw of the others.

How did O=C(Nc1ccnn1C1CCN(Cc2ccn[nH]2)CC1)c1ccccc1 do in these assays?
UPR XBP1 act: -6; Jurkat NFkB inh: 10; Gli-Sufu block: 24; CHOP UPR activ: -1; 697 NFkB inh: 4

Results for COc1ccc(C(=O)Nc2c(N)nc[nH]c2=O)cc1 ?
UPR XBP1 act: -3; Jurkat NFkB inh: 4; Gli-Sufu block: 0; CHOP UPR activ: -1; 697 NFkB inh: 8

How did O=c1c2ccccc2oc2cc(-c3ccc(CN4CCOCC4)cc3)ccc12 do in these assays?
UPR XBP1 act: -3; Jurkat NFkB inh: -151; Gli-Sufu block: -10; CHOP UPR activ: 9; 697 NFkB inh: -223; Jurkat NFkB conf: -67

What do the screens show for `CC(C)(C)NS(=O)(=O)c1ccc(NC(=S)NC(=O)C2CC2)cc1`?
UPR XBP1 act: -1; Jurkat NFkB inh: 8; Gli-Sufu block: 18; CHOP UPR activ: 2; 697 NFkB inh: 5

How did COc1ccccc1/C=C/C(=O)N1CCc2cc(OC)c(OC)cc2C1C (configuration not stated) do in these assays?
UPR XBP1 act: -3; Jurkat NFkB inh: 6; Gli-Sufu block: 11; CHOP UPR activ: 3; 697 NFkB inh: 16

Results for O=C(Cc1ccccc1[N+](=O)[O-])OCC(=O)c1ccccc1Br ?
UPR XBP1 act: 1; Jurkat NFkB inh: -8; Gli-Sufu block: 2; CHOP UPR activ: 2; 697 NFkB inh: -5

What do the screens show for `COCCn1c(SCC(=O)Nc2ccc(OC)cc2)nc2c(oc3ccccc32)c1=O`?
CHOP inhibitor: 48; UPR XBP1 act: 21; Jurkat NFkB inh: -6; CHOP UPR activ: 3; 697 NFkB inh: 12

Results for CCOC(=O)C(C)Oc1cccc2c(=O)n(CC(=O)NCc3ccc4c(c3)OCO4)ccc12 (configuration not stated) ?
UPR XBP1 act: 7; Jurkat NFkB inh: 52*; Gli-Sufu block: 15; CHOP UPR activ: -1; 697 NFkB inh: -62; Jurkat NFkB conf: 54*

What do the screens show for `Cc1[nH]c2ccccc2c1-c1nc2ccccc2[nH]c1=O`?
UPR XBP1 act: -4; Jurkat NFkB inh: -1; Gli-Sufu block: -21; CHOP UPR activ: 1; 697 NFkB inh: 3

How did COc1ccc(-c2nc3c4c(ncn3n2)-c2ccccc2CC42CCCC2)cc1 do in these assays?
CHOP inhibitor: 4; UPR XBP1 act: 1; Jurkat NFkB inh: 5; Gli-Sufu block: 6; CHOP UPR activ: 11; 697 NFkB inh: -46

Results for Cc1ccc(N(C)S(=O)(=O)c2c[nH]c3ccc([N+](=O)[O-])cc23)cc1 ?
UPR XBP1 act: -3; Jurkat NFkB inh: 8; Gli-Sufu block: -29; CHOP UPR activ: 0; 697 NFkB inh: 10

What do the screens show for `Nc1ccc2oc(-c3cccc(Br)c3)nc2c1`?
CHOP inhibitor: 24; UPR XBP1 act: 2; Jurkat NFkB inh: -177; Gli-Sufu block: -75; CHOP UPR activ: 6; 697 NFkB inh: -182; Jurkat NFkB conf: -38

How did CC(C)CCOc1cccc(OCC(=O)Nc2ccncc2)c1 do in these assays?
UPR XBP1 act: 6; Jurkat NFkB inh: 57*; Gli-Sufu block: 22; CHOP UPR activ: 3; 697 NFkB inh: -11; Jurkat NFkB conf: 65*

How did CCOc1ccc(NC(=O)CN(C)C(=O)c2n[nH]c(=O)c3ccccc23)cc1OCC do in these assays?
UPR XBP1 act: -1; Jurkat NFkB inh: -5; Gli-Sufu block: -1; CHOP UPR activ: 1; 697 NFkB inh: 17

How did CS(=O)(=O)c1ccc(C(=O)NCC2(N3CCCCC3)CCCCC2)cc1 do in these assays?
CHOP inhibitor: -19; UPR XBP1 act: -1; Jurkat NFkB inh: -7; Gli-Sufu block: 19; CHOP UPR activ: 1; 697 NFkB inh: 15

How did CCOC(=O)c1c(C)[nH]c(C(=O)OCC(O)=C(C#N)c2nc3ccccc3[nH]2)c1C do in these assays?
Gli-Sufu block: 1

What do the screens show for `CSCCC(NS(=O)(=O)c1ccc(C)cc1)C(=O)NC1CCCCCC1` (configuration not stated)?
UPR XBP1 act: -3; Jurkat NFkB inh: -7; Gli-Sufu block: 0; CHOP UPR activ: -4; 697 NFkB inh: 10

Results for CCCCCCNC(=O)c1cn(CC)c2cc(N3CCN(C)CC3)c(F)cc2c1=O ?
UPR XBP1 act: 3; Jurkat NFkB inh: -19; Gli-Sufu block: 8; CHOP UPR activ: 0; 697 NFkB inh: -7

How did O=C(COc1c(Br)cc(Br)c2cccnc12)N1CCCCC1 do in these assays?
CHOP inhibitor: 26; UPR XBP1 act: 2; Jurkat NFkB inh: -2; Gli-Sufu block: -6; CHOP UPR activ: 0; 697 NFkB inh: -1

Results for O=C(c1ccccc1)c1ccc(OCC(O)CNCc2cccc(Cl)c2)cc1 (configuration not stated) ?
Gli-Sufu block: -4

What do the screens show for `CC(=O)Nc1ccc(NC(=O)C2CC(=O)N(Cc3ccco3)C2)cc1` (configuration not stated)?
UPR XBP1 act: -2; Jurkat NFkB inh: 12; Gli-Sufu block: -5; CHOP UPR activ: 1; 697 NFkB inh: 17

Results for O=C(Nc1ccc([N+](=O)[O-])cn1)c1cccnc1 ?
UPR XBP1 act: -1; Jurkat NFkB inh: 13; Gli-Sufu block: -5; CHOP UPR activ: 0; 697 NFkB inh: 1

How did COc1ccc(NC(=O)C(=S)NC2CCCCC2)cc1 do in these assays?
CHOP inhibitor: -10; UPR XBP1 act: 5; Jurkat NFkB inh: -156; Gli-Sufu block: -109; CHOP UPR activ: 8; 697 NFkB inh: -141; Jurkat NFkB conf: -49

What do the screens show for `CCCN1CCC(=NNc2ccc(S(=O)(=O)N3CCOCC3)cc2[N+](=O)[O-])CC1`?
CHOP inhibitor: -15; UPR XBP1 act: 2; Jurkat NFkB inh: 64*; Gli-Sufu block: 48; CHOP UPR activ: -1; 697 NFkB inh: -12; Jurkat NFkB conf: 2

How did O=C(N/N=C1/CC2C=CCC12)c1cccs1 (configuration not stated) do in these assays?
UPR XBP1 act: -8; Jurkat NFkB inh: 4; Gli-Sufu block: -1; CHOP UPR activ: 2; 697 NFkB inh: 17

Results for C=C(C)C(O)CC/C(C)=C/Cc1c(O)ccc(C(=O)/C=C/c2ccc(O)cc2)c1O (configuration not stated) ?
UPR XBP1 act: -8; Jurkat NFkB inh: 15; Gli-Sufu block: 12; CHOP UPR activ: -4; 697 NFkB inh: -24

How did COc1ccc(-c2nc(-c3cccc(C)c3)no2)cc1OC do in these assays?
CHOP inhibitor: 43; UPR XBP1 act: 2; Jurkat NFkB inh: -92; Gli-Sufu block: -72; CHOP UPR activ: 5; 697 NFkB inh: -86

High-throughput results: PubChem, several laboratories
